Reference: ChEMBL document CHEMBL2177015, “Bicyclization and tethering to albumin yields long-acting peptide antagonists” (J Med Chem, 2012)
Each block holds one molecule with its values, some of them ahead of it. Starred links: 1 amine or outer side, 2 acyl side, 3 side chain; linkers in the order of their positions; H or OH if unused. Positions of bridges follow the written chain, without caps; N, C: chain ends. Residues, ends and D or L forms follow the SMILES beside them. TBMB = c1c(C[*:1])cc(C[*:3])cc1C[*:2]; mXylylene = c1cc(C[*:1])cc(C[*:2])c1; pXylylene = c1cc(C[*:2])ccc1C[*:1]

Key:
Albumin [1] = molecular target: Albumin (Mus musculus, UniProt P07724); test: Binding affinity to mouse serum albumin by fluorescence polarization assay; type: ADME
Albumin (Mus musculus, UniProt P07724), sequence (P07724 whole entry): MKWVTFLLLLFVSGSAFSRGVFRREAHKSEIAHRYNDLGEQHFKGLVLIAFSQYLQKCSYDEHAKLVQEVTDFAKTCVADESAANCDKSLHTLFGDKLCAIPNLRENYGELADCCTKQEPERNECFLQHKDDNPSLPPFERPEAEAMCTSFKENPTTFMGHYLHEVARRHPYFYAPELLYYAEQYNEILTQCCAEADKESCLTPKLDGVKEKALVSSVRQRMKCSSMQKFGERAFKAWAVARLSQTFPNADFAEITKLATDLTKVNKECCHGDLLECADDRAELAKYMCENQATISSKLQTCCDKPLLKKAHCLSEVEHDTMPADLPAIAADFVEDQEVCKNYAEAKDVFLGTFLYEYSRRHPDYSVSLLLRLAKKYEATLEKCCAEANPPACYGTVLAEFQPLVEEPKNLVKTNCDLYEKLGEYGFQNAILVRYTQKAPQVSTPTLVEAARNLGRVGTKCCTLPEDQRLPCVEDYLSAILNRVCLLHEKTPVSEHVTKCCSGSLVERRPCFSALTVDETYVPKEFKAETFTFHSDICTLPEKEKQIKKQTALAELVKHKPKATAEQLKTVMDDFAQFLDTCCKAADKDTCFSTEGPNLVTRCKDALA
Procedure, shortened: (§1)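 Proteins serially diluted 3/2-fold in phosphate buffer (10 mM Na2HPO4, pH 7.4, 150 mM NaCl) and mixed 1:1 with fluorescein-labelled peptide. Incubated 30 min at room temperature, then fluorescence polarization read (excitation 480 nm, emission 535 nm). KD from nonlinear regression of anisotropy against total protein concentration using a quadratic binding equation. Done at 25 °C.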

Albumin [2] = molecular target: Albumin (Homo sapiens, UniProt P02768); test: Binding affinity to human serum albumin by fluorescence polarization assay; type: ADME; procedure, shortened: as §1
Albumin (Homo sapiens, UniProt P02768), sequence (P02768 whole entry): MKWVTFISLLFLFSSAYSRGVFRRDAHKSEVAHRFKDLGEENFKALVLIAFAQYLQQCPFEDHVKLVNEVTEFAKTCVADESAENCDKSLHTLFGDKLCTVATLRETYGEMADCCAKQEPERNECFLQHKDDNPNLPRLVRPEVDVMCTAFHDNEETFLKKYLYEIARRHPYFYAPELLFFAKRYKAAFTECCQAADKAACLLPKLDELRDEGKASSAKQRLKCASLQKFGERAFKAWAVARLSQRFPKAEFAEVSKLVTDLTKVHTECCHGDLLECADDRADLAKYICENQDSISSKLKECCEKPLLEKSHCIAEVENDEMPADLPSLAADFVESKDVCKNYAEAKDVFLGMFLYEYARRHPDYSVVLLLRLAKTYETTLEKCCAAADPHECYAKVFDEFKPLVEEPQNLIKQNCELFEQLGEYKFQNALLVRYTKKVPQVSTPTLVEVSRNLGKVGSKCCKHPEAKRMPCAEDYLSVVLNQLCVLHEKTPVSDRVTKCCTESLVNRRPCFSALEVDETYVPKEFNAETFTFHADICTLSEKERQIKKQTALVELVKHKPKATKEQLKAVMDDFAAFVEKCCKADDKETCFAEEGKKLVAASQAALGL

[3] = Terminal half life in rabbit; type: ADME, organism-based, Oryctolagus cuniculus; conditions: in vivo
[4] = Terminal half life in mouse; type: ADME, organism-based; conditions: in vivo
Procedure, shortened: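 Female BALB/c mice aged 7–9 weeks, given 200 μL of 50 μM in PBS intravenously; 2–3 mice per time point. EDTA plasma sampled up to 320 min or up to 48 h. Conjugate measured by reversed-phase UFLC with fluorescence detection (ex 490, em 525 nm) and by uPA-capture ELISA with antifluorescein detection. Data fitted to a two-compartment model; t1/2 β taken.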

Plasma [5] = test: Drug degradation in mouse plasma at 50 uM after 24 hrs by RP-HPLC analysis; type: ADME, cell-free
Procedure, shortened: (§2)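 Peptide spiked from 1 mM water stock into mouse plasma (final 50 μM) and incubated at 37 °C. Samples taken at 0, 24 and 48 h, mixed 1:1 with water containing 0.1% TFA and stored at −20 °C. Analysed by RP-HPLC on a C8 column with 220 nm absorbance; peaks identified by ESI-MS.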

Plasma [6] = test: (§3) Drug degradation in mouse plasma at 50 uM after 24 to 48 hrs by RP-HPLC analysis; type: ADME, cell-free; conditions: 50 µM; procedure, shortened: as §2
[7] = molecular target: T1, Urokinase-type plasminogen activator (Homo sapiens, UniProt P00749); test: Inhibition of human uPA
Procedure, shortened: (§4)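 Human urinary low-molecular-weight uPA (1.5 nM) with 2-fold inhibitor dilutions (8 μM to 1.95 nM) at 25 °C. Additive: 0.1% casein (±1.5 μM hSA or mSA), 0.1% ovA or 0.1% bSA. Substrate 50 μM H-Glu-Gly-Arg-pNA; A405 initial rates over 1 h. Ki from Kiapp corrected for substrate; means of ≥3.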

[8] = molecular target: T1, Urokinase-type plasminogen activator; test: Inhibition of human uPA using H-Glu-Gly-Arg-pNA as substrate after 1 hr in presence of casein and human serum albumin; procedure, shortened: as §4
[9] = molecular target: T1, Urokinase-type plasminogen activator; test: Inhibition of human uPA using H-Glu-Gly-Arg-pNA as substrate after 1 hr in presence of casein and mouse serum albumin; procedure, shortened: as §4
[10] = molecular target: T1, Urokinase-type plasminogen activator; test: Inhibition of human uPA using H-Glu-Gly-Arg-pNA as substrate after 1 hr in presence of ovalbumin; procedure, shortened: as §4
[11] = molecular target: T1, Urokinase-type plasminogen activator; test: Inhibition of human uPA using H-Glu-Gly-Arg-pNA as substrate after 1 hr in presence of bovine serum albumin; procedure, shortened: as §4
[12] = molecular target: T1, Urokinase-type plasminogen activator; test: Inhibition of human uPA using H-Glu-Gly-Arg-pNA as substrate after 1 hr in presence of casein; procedure, shortened: as §4
[13] = as §3; type: ADME, cell-free; conditions: read-out: Drug degradation; procedure, shortened: as §2

Compound: CC(C)[C@@H]1NC(=O)[C@H](CCC(=O)O)NC(=O)[C@H](Cc2ccc(O)cc2)NC(=O)[C@H](CCCNC(=N)N)NC(=O)[C@H](CO)NC(=O)[C@@H](NC(=O)[C@H](C)N)CSCc2cccc(c2)CSC[C@@H](C(N)=O)NC(=O)[C@H](CC(=O)O)NC1=O (H-ACSRYEVDC-NH2; linker 2-9 via mXylylene)
Stability (Plasma [5]): Unstable

Compound: CC(C)[C@@H]1NC(=O)[C@H](CCC(=O)O)NC(=O)[C@H](Cc2ccc(O)cc2)NC(=O)[C@H](CCCN=C(N)N)NC(=O)[C@H](CO)NC(=O)[C@@H](NC(=O)[C@H](C)N)CSCc2cc3cc(c2)CSC[C@H](NC(=O)[C@H](CC(=O)O)NC1=O)C(=O)N[C@@H](CCCN=C(N)N)C(=O)NCC(=O)N[C@@H](CCCN=C(N)N)C(=O)NCC(=O)N[C@@H](CO)C(=O)N[C@@H](C)C(=O)N[C@H](C(=O)NCC(N)=O)CSC3 (H-ACSRYEVDCRGRGSACG-NH2; linker 2-9-16 via TBMB)
Stability (Plasma [6]): Unstable
Ki [7]: 53 nM
Ki [8]: 60 nM
Ki [9]: 54 nM
Ki [10]: 56 nM
Ki [11]: 53 nM
Ki [12]: 52 nM

Compound: CC(C)[C@@H]1NC(=O)[C@H](CCC(=O)O)NC(=O)[C@H](Cc2ccc(O)cc2)NC(=O)[C@H](CCCNC(=N)N)NC(=O)[C@H](CO)NC(=O)[C@@H](NC(=O)[C@H](C)N)CSCc2ccc(cc2)CSC[C@@H](C(=O)NCC(N)=O)NC(=O)[C@H](C)NC(=O)[C@H](CO)NC(=O)CNC(=O)[C@H](CCCNC(=N)N)NC(=O)CNC(=O)[C@H](CCCNC(=N)N)NC(=O)[C@H](CO)NC(=O)[C@H](CC(=O)O)NC1=O (H-ACSRYEVDSRGRGSACG-NH2; linker 2-16 via pXylylene)
metabolised at 50 µM [13]: 60%

Compound: C[C@@H]1NC(=O)[C@H](CO)NC(=O)CNC(=O)[C@H](CCCNC(=N)N)NC(=O)CNC(=O)[C@H](CCCNC(=N)N)NC(=O)[C@@H](N)CSCc2cccc(c2)CSC[C@@H](C(=O)NCC(N)=O)NC1=O (H-CRGRGSACG-NH2; linker 1-8 via mXylylene)
Stability (Plasma [5]): Unstable

Other lines, results leading:

Kd (Albumin [1]): 24 nM
Kd (Albumin [2]): 321 nM
Compound: CC[C@H](C)[C@H](NC(=O)[C@H](CC(C)C)NC(=O)[C@H](CCCNC(=N)N)N[C@@H](CCCCN)C(=O)NCCCCN=[N+]=[N-])C(=O)N[C@@H](CCC(=O)O)C(=O)N[C@@H](CC(=O)O)C(=O)N[C@H](C(=O)N[C@H]1CSSC[C@@H](C(=O)N[C@@H](CC(C)C)C(=O)N[C@@H](Cc2c[nH]c3ccccc23)C(=O)N[C@@H](CCC(=O)O)C(=O)N[C@@H](CC(=O)O)C(=O)N[C@@H](CC(=O)O)C(=O)O)NC(=O)CNC(=O)[C@H](Cc2c[nH]c3ccccc23)NC(=O)[C@H](CCCNC(=N)N)NC(=O)[C@@H]2CCCN2C(=O)[C@H](CC(C)C)NC1=O)[C@@H](C)CC

half-life [3]: 68.5 h
half-life [4]: 19.7 h
Compound: CC[C@H](C)[C@H](NC(=O)[C@H](CC(=O)O)NC(=O)[C@H](CCC(=O)O)NC(=O)[C@H](CCSC)NC(=O)[C@H](CC(C)C)NC(=O)[C@H](CCCNC(=N)N)NC(=O)[C@@H](N)CCC(N)=O)C(=O)N[C@@H](CS)C(=O)N[C@@H](CC(C)C)C(=O)N1CCC[C@H]1C(=O)N[C@@H](CCCNC(=N)N)C(=O)N[C@@H](Cc1c[nH]c2ccccc12)C(=O)NCC(=O)N[C@@H](CS)C(=O)N[C@@H](CC(C)C)C(=O)N[C@@H](Cc1c[nH]c2ccccc12)C(=O)N[C@@H](CCC(=O)O)C(=O)N[C@@H](CC(=O)O)C(=O)N[C@@H](CC(=O)O)C(=O)N[C@@H](Cc1ccccc1)C(N)=O

Stability (Plasma [6]): Unstable
Compound: CC(C)[C@H](NC(=O)[C@H](CCC(=O)O)NC(=O)[C@H](Cc1ccc(O)cc1)NC(=O)[C@H](CCCNC(=N)N)NC(=O)[C@H](CO)NC(=O)[C@H](CO)NC(=O)[C@H](C)N)C(=O)N[C@@H](CC(=O)O)C(=O)N[C@@H](CO)C(=O)N[C@@H](CCCNC(=N)N)C(=O)NCC(=O)N[C@@H](CCCNC(=N)N)C(=O)NCC(=O)N[C@@H](CO)C(=O)N[C@@H](C)C(=O)N[C@@H](CO)C(=O)NCC(N)=O (H-ASSRYEVDSRGRGSASG-NH2)
